Source: ChEMBL document CHEMBL1151423, “Pharmacokinetics-pharmacodynamics of gatifloxacin in a lethal murine Bacillus anthracis inhalation infection model” (Antimicrob Agents Chemother, 2007)
≈ marks a conversion by molar mass, not a printed value.

What was measured:
Mus musculus [1] = experiment: Tlag in mouse at 10 to 100 mg/kg, ip; type: ADME, organism-based; set-up: dose 10-100 mg/kg, route intraperitoneal; settings: in vivo
Outline: (§1)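 Mice, three groups, each received a single intraperitoneal gatifloxacin dose of 10, 50 or 100 mg/kg. Sera were taken by exsanguination under anaesthesia from three mice per group at 0.25–12 h post-dose and stored at −70°C. Levels were measured by bioassay (S. aureus ATCC 29213 indicator; standard curve in control mouse serum) in triplicate, detection range 0.12–64 μg/ml. Pooled data were fitted by maximum likelihood to a two-compartment model with first-order absorption and lag time.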

Mus musculus [2] = experiment: Apparent volume of distribution with respect to the bioavailability in mouse at 10 to 100 mg/kg, ip; type: ADME, organism-based; settings: in vivo; outline: as §1
Mus musculus [3] = experiment: Apparent peripheral volume of distribution in mouse at 10 to 100 mg/kg, ip; type: ADME, organism-based; set-up: dose 10-100 mg/kg, route intraperitoneal; settings: in vivo; outline: as §1
[4] = Apparent total clearance in human; type: ADME, organism-based; settings: in vivo, read-out: CLt/F (converted)
Bacillus anthracis = experiment: Antimicrobial activity against Bacillus anthracis Ames after 18 hrs by microdilution method; type: functional
[5] = Half life in mouse at 10 to 100 mg/kg, ip; type: ADME, organism-based; set-up: dose 10-100 mg/kg, route intraperitoneal; settings: in vivo; outline: as §1
[6] = Ratio of AUC (0 to 24 hrs) for Staphylococcus infected patient to MIC for Staphylococcus; type: functional
Mus musculus [7] = experiment: Apparent distribution clearance in mouse at 10 to 100 mg/kg, ip; type: ADME, organism-based; set-up: dose 10-100 mg/kg, route intraperitoneal; settings: in vivo; outline: as §1
[8] = Ratio of AUC (0 to 24 hrs) for Staphylococcus aureus infected ICR/Swiss mouse model to MIC for Staphylococcus aureus; type: functional
[9] = Half life in human; type: ADME, organism-based; settings: in vivo
[10] = Apparent total clearance in mouse at 10 to 100 mg/kg, ip; type: ADME, organism-based; set-up: dose 10-100 mg/kg, route intraperitoneal; settings: in vivo, read-out: CLt/F (converted); outline: as §1
[11] = Ratio of AUC (0 to 24 hrs) for Enterococcus infected patient to MIC for Enterococcus; type: functional

## COc1c(N2CCNC(C)C2)c(F)cc2c(=O)c(C(=O)O)cn(C3CC3)c12 (configuration not stated) [GATIFLOXACIN]
Mus musculus [1]
  Tlag: 0.23 h
Mus musculus [2]
  Vc/F: 0.2 L/kg
Mus musculus [3]
  Vp/F: 1.6 L/kg
[4]
  CL/F: 1.67 mL/min/kg
Bacillus anthracis
  MIC: 0.125 µg/mL (≈ 0.333 µM)
[5]
  half-life: 0.6 h
[6]
  Ratio: 85
Mus musculus [7]
  CLd/F: 128 mL/min/kg
[8]
  Ratio: 83
[9]
  half-life: 9 h
[10]
  CL/F: 45 mL/min/kg
[11]
  Ratio: 85
